Compounds with a hit are over-represented: about 2.2% of the library has one in this group of screens.
DNMT1 block – human DNMT1 methyltransferase inhibitors, primary screen, biochemical, molecular beacon, fluorescence, HinP1I cleavage, uHTS. DNA (cytosine-5)-methyltransferase 1 (Homo sapiens), P26358. inhibition (reported as % activation of signal), % at 10 µM. actives 0.83% (n = 360,000). AID 588458, 2011; in the data active = inhibition above about 50%
LMPTP block – LMPTP phosphatase inhibitors, primary screen, biochemical, fluorescence intensity, uHTS. Low molecular weight phosphotyrosine protein phosphatase (Homo sapiens), P24666. recombinant LMPTP-A, OMFP fluorogenic substrate. inhibition, % at 20 µM. actives 0.22% (n = 360,000);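 active = compounds that cut the enzyme signal by at least half of the control window in the single-dose screen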;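 note: plate controls were DMSO wells with enzyme plus substrate for no effect and substrate without enzyme for full effect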
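Material: LMPTP-A; amount: 0.625 nM enzyme; doses: single 20 µM dose; times: reaction 50 min, room temperature, dark; technique: fluorescence intensity of OMFP turnover product; benchmarks: no-enzyme and uninhibited controls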
Scp1 inh – Scp-1 phosphatase inhibitors, primary screen, biochemical, colorimetric, uHTS; actives 0.88% (n = 340,000); Carboxy-terminal domain RNA polymerase II polypeptide A small phosphatase 1 (Homo …; inhibition, % at 20 µM; Recombinant Scp1, phosphopeptide, malachite green phosphate absorbance; AID 493091, 2011;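 active = inhibition above about 50% at 20 µM, limit read from the data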;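 note: plate controls were DMSO wells with enzyme for no effect and wells lacking enzyme for full effect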
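Test system: SCP-1 catalytic domain; Buffer or medium: Acidic Tris acetate buffer with magnesium and detergent; Also added: Phosphorylated 17-residue peptide substrate; Compound: single 20 µM dose, 1% DMSO; Schedule: enzyme reaction 45 min at room temperature, colour 5 min, stabilisation 30 min; Signal: Phosphate-binding colour reagent, absorbance read at 630 nm.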
STEP inh – STEP phosphatase inhibitors, primary screen, biochemical, fluorescence intensity, uHTS; Tyrosine-protein phosphatase non-receptor type 5 (Homo sapiens), P54829; recombinant STEP, OMFP fluorogenic substrate; inhibition, % at 20 µM; actives 0.25% (n = 360,000); AID 588621, 2011;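 active = inhibition at 20 µM, scaled per plate between control wells, above about 37%, limit read from the data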;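 note: 0% = DMSO with enzyme and substrate and 100% = substrate only without enzyme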
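material = STEP tyrosine phosphatase | reagent = fluorogenic phosphatase substrate OMFP at 25 µM final | doses = single compound dose of 20 µM, 1% DMSO final | schedule = 20 min reaction, room temperature, in the dark | measured by = fluorescence, 480/540 nm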
SUMO1-SIM PPI – modulators of SUMO1 protein-protein interactions, primary screen, biochemical, uHTS; Small ubiquitin-related modifier 1 (Homo sapiens), P63165; SUMO1 binding to a labelled peptide, TR-FRET, 1 h; inhibition, % at 20 µM; actives 0.33% (n = 360,000); in the data active = inhibition above about 37%
GRK2 inh – compounds blocking aptamer binding on GRK2 – biochemical, human GRK2, bead flow cytometry, HTS, primary screen; Beta-adrenergic receptor kinase 1 (Homo sapiens), P25098; FAM-aptamer displacement from GRK2; inhibition of aptamer binding, % at 10 µM; actives 0.59% (n = 330,000); AID 488847, 2010;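 active = inhibition of aptamer binding above 40%, roughly 3 SD of noise, on plates passing a quality check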;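 note: median bead fluorescence of bound FAM aptamer so fluorescent compounds give negative values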
Target sequence (P25098 whole entry, looked up): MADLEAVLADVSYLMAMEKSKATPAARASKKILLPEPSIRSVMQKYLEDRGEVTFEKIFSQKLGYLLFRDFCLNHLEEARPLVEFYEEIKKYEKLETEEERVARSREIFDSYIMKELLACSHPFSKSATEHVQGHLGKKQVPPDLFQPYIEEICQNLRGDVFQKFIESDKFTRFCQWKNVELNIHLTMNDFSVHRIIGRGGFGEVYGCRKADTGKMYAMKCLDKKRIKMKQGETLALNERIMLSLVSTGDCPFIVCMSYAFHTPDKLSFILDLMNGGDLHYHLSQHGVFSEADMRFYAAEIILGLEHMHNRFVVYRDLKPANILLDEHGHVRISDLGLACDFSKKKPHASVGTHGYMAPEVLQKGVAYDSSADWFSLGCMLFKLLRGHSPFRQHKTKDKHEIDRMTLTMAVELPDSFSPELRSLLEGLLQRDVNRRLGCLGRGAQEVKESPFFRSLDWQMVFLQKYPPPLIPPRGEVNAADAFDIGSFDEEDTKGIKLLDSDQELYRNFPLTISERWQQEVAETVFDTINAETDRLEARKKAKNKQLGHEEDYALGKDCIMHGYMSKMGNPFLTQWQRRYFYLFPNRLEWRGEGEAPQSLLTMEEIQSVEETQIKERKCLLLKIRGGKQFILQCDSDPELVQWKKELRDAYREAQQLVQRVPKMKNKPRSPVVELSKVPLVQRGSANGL
The depositor's hits bear a star; · = no result shown; ! = repeats disagree.

SMILES	DNMT1 block	LMPTP block	Scp1 inh	STEP inh	SUMO1-SIM PPI	GRK2 inh
Cc1cccc(N2C(=O)CC(Sc3nc(-c4ccccc4)c4cc(Cl)ccc4n3)C2=O)c1 (stereo unspecified)	-5	1	-7	-1	44*	0
CC1C/C(=C/c2ccco2)C(=O)/C(=C/c2ccco2)C1 (stereo unspecified)	·	·	·	·	·	20
COc1ccc(CCn2c(NN)nc3c2c(=O)[nH]c(=O)n3C)cc1	75*	7	20	28	-10	0
Clc1ccc2c(c1)-c1ccccc1C1=NCCN12	51*	5	·	-2	2	·
CC1(Cc2ccccc2Cl)C(=O)Nc2c(Cl)ccc(Cl)c21 (stereo unspecified)	24	3	·	1	5	·
O=C(COC(=O)c1ccc([N+](=O)[O-])s1)NC(c1ccccc1)c1ccccc1	28	-1	2	-1	59*	1
O=C(Nc1ccc2oc(-c3cccnc3)nc2c1)c1ccc(Br)o1	-11	-3	37	4	38*	3
C=CCNC(=S)NNC(=O)C(CCC(C)C)CC(C)O (stereo unspecified)	0	-1	-14	-2	4	0
O=C(O)c1ccccc1N=Nc1c(O)[nH]c2ccc([N+](=O)[O-])cc12	17	21	81*	46*	111*	4
CCc1nnc(NC(=O)CSc2sc3c(O)cc(=O)[nH]c3c2C#N)s1	83*	32	95*	33	40*	9
CNc1nc(NC)c2cn[nH]c2n1	0	63*	-8	-2	-2	·
CCCNC(=O)C1(C)CCN(CCOc2ccc(Cl)cc2)C1 (stereo unspecified)	5	1	·	-2	1	·
COC(=O)Oc1nsnc1N1CCOCC1	2	1	70*	34	2	0
COc1ccc(CC(N)c2csc(Nc3ccc(C(=O)c4ccccc4)cc3)n2)cc1 (stereo unspecified)	-26	0	·	-3	-78	·
COC1=CC(=NCl)C=CC1=NCl	43	36	·	7	16	·
O=C(O)CN1C(=O)/C(=C\c2cc(Br)ccc2OCc2ccc(Cl)cc2Cl)SC1=S	95*	67*	31	15	78*	0
CN(C)C(CNC(=O)c1cccc(S(=O)(=O)N2CCN(c3ccc(F)cc3)CC2)c1)c1ccccc1 (stereo unspecified)	3	3	-5	-1	-3	·
Nn1c(SCC(=O)Nc2ccc(F)cc2F)nnc1C1CCCCC1	1	0	-8	-3	5	2
CC1(Cc2ccc(F)c(Cl)c2)C(=O)Nc2c(Cl)cccc21 (stereo unspecified)	3	3	·	2	1	·
Cc1ccc(C2C(C(=O)O)c3ccccc3C(=O)N2C)o1 (stereo unspecified)	-1	-1	-11	-2	-2	3
COC(=O)c1ccc(NC(=O)CCS(=O)(=O)c2ccc(Br)s2)cc1	2	-1	0	-5	1	0
CC(=O)NC(c1cccc(F)c1)c1nc(-c2cnc3ccccc3c2)cs1 (stereo unspecified)	-5	0	·	0	-18	·
CC(=O)Nc1ccc(S(=O)(=O)NCCC(=O)N2CCc3ccccc32)cc1	-1	0	-4	-1	-2	2
Oc1ccc(-c2csc(Nc3cccc4ccccc34)n2)cc1O	18	62*	11	3	17	0
CCC(=O)C1CCCN(C(=O)c2ccc(OC3CCN(C(=O)c4cccnc4)CC3)cc2)C1 (stereo unspecified)	1	-1	-5	0	3	0
SMILES	DNMT1 block	LMPTP block	Scp1 inh	STEP inh	SUMO1-SIM PPI	GRK2 inh
CCOc1ccc(C(=O)NCC(=O)NC(C)c2ccc(-n3ccnc3)cc2)cc1OCC (stereo unspecified)	1	-1	-2	-2	45*	0
COc1cc2c(cc1OC)C(C)N(C(C)=O)CC2 (stereo unspecified)	-1	-1	0	-3	1	0
CC1=NN(c2ccccc2)C(=O)C1CCC#N (stereo unspecified)	-2	-2	·	-3	0	·
Cc1ccc(O)c(N=CC2=C(O)c3ccccc3C2=O)c1	57*	4	-10	2	15	0
O=c1c2ccccc2sn1-c1ccc(F)cc1	1	-2	81*	2	3	0
CCC(=O)Oc1ccc(NC(=O)c2ccc(S(=O)(=O)N3CCCC3)cc2)cc1	-11	-1	·	-1	-3	·
Cc1ccccc1C(=O)Nc1ccc(N2CCCC2)cc1	-6	10	8	1	-6	0
COC1=CC(=O)C(O)=C(CCCCCCC/C=C/CCCCCCCC2=C(O)C(=O)C=C(OC)C2=O)C1=O	82*	69*	88*	10	79*	2
CCCC(C)NC(=O)c1ccc(F)cc1 (stereo unspecified)	-11	-1	-5	0	4	1
Cn1c(N)c(N2CCCCC2)c(=O)n(CC(=O)Nc2ccc(Cl)c(Cl)c2)c1=O	-5	-1	-3	-2	56*	2
CCOC1=C2[C@H](c3ccc(Cl)cc3)N(S(=O)(=O)c3ccc(C)cc3)C[C@H]2n2c(=O)n(-c3ccccc3)c(=O)n2C1	10	1	·	0	4	·
CCc1nnc(NC(=O)CSc2ncnc3c2oc2ccccc23)s1	-21	1	-7	0	66*	0
CCc1nc2ccc(C(=O)NCCCN3CCCC3=O)cn2c1N(CC)C(C)=O	-2	-2	·	4	5	·
O=C(CCN1C(=O)/C(=C/c2cccs2)SC1=S)Nc1cccc(C(=O)O)c1	2	1	36	5	-2	1
Cc1nnc(N/N=C\c2ccc(-c3cccc(C(=O)O)c3)o2)n1N	-3	-1	26	-4	-4	88*
O=C(CSc1nnc(-c2cccnc2)n1-c1ccccc1)N1CCN(c2ccc(F)cc2)CC1	-1	-1	-6	4	0	0
COCCN1C(=O)CN(S(C)(=O)=O)CC1(C)C(=O)NCc1ccccc1 (stereo unspecified)	·	-1	·	·	0	·

Source: PubChem BioAssay (several laboratories)
